The source made the active and inactive calls. The calls are words filed in the database; no cut-off is given here.
What was measured:
[1] = target: T1, DNA topoisomerase 1 (Homo sapiens) (UniProt P11387); test: Inhibition of human DNA topoisomerase 1 assessed as induction of enzyme-dependent DNA cleavage relative to 1 uM camptothecin
T1 sequence (whole entry): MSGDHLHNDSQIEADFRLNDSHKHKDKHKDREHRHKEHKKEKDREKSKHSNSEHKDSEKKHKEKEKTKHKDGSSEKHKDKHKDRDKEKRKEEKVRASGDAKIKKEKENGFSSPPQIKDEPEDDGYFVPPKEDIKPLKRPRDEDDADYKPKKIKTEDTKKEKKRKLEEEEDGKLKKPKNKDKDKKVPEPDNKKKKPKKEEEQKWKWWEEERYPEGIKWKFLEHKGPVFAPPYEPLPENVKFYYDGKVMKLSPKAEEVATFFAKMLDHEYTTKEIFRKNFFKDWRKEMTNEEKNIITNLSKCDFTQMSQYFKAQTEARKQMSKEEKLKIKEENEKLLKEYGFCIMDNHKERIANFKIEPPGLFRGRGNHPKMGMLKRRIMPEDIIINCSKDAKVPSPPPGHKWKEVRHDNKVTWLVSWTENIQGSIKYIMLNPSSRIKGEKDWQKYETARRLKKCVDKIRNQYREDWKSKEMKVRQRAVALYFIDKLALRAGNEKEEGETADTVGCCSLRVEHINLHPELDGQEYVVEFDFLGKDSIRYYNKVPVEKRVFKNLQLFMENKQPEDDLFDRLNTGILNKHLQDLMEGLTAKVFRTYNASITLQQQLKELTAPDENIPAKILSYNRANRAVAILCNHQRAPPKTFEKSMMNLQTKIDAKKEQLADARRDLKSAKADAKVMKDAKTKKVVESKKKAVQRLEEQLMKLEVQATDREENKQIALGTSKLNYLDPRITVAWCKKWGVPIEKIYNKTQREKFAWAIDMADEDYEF

[2] = Induction of cell growth in human NCI60 cell sat 10 uM; type: functional
HOP-62 = test: Cytotoxicity against human HOP62 cells; type: functional
Method in brief: (§1)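 NCI ~60 human tumor cell line screen; after a single-dose pass at 10−5 M, selected compounds run at five concentrations from 10−8 to 10−4 M; GI50 reported per cell line.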

HCT-116 = test: Cytotoxicity against human HCT116 cells; type: functional; method in brief: as §1
SF-539 = test: Cytotoxicity against human SF539 cells; type: functional; method in brief: as §1
UACC-62 = test: Cytotoxicity against human UACC62 cells; type: functional; method in brief: as §1
SN12C = test: Cytotoxicity against human SN12C cells; type: functional; method in brief: as §1
DU-145 = test: Cytotoxicity against human DU145 cells; type: functional; method in brief: as §1
MDA-MB-435 = test: Cytotoxicity against human MDA-MB-435 cells; type: functional; method in brief: as §1
OVCAR-3 = test: Cytotoxicity against human OVCAR-3 cells; type: functional; method in brief: as §1

With `Cl.NCCCCCCCCCCNCc1c2c(nc3ccccc13)-c1cc3ccccc3c(=O)n1C2` the inhibition [1] was “inactive” and the Activity [2] was 30%.

`COc1cc2c3c(n(C)c(=O)c2cc1OC)-c1cc2c(cc1C3=O)OCO2` showed a GI50 (HOP-62) of 1300 nM, a GI50 (HCT-116) of 35000 nM and a GI50 (SF-539) of 41000 nM. The GI50 (UACC-62) was 4200 nM, the GI50 (SN12C) was 68000 nM and the GI50 (DU-145) was 37000 nM. For the same molecule, the GI50 (MDA-MB-435) was 96000 nM.

In the case of `NCCCCCCCNCc1c2c(nc3ccccc13)-c1cc3ccccc3c(=O)n1C2`, the inhibition [1] is reported as 50%.

Work on `NCCCNCc1c2c(nc3ccccc13)-c1cc3ccccc3c(=O)n1C2` yielded a GI50 (HOP-62) of 9800 nM, a GI50 (HCT-116) of 1500 nM and a GI50 (SF-539) of 4900 nM. It also gave a GI50 (UACC-62) of 4800 nM, a GI50 (OVCAR-3) of 1400 nM and a GI50 (SN12C) of 2100 nM. For the same molecule, the GI50 (DU-145) was 1100 nM, the GI50 (MDA-MB-435) was 6800 nM and the inhibition [1] was 50%.

Work on `COc1cc2c3c(n(CCCNCCO)c(=O)c2cc1OC)-c1cc2c(cc1C3=O)OCO2` [LMP-744] yielded a GI50 (HOP-62) of 20 nM, a GI50 (HCT-116) of 100 nM and a GI50 (SF-539) of 40 nM. For the same molecule, the GI50 (UACC-62) was 30 nM, the GI50 (OVCAR-3) was 500 nM and the GI50 (SN12C) was < 10 nM. For the same molecule, the GI50 (DU-145) was < 10 nM, the GI50 (MDA-MB-435) was 790 nM and the inhibition [1] was “Active”.

`NCCCCCCNCc1c2c(nc3ccccc13)-c1cc3ccccc3c(=O)n1C2` gave a GI50 (HOP-62) of 1200 nM, a GI50 (HCT-116) of 630 nM and a GI50 (SF-539) of 740 nM. It also gave a GI50 (UACC-62) of 2000 nM, a GI50 (OVCAR-3) of 1400 nM and a GI50 (SN12C) of 510 nM. The GI50 (DU-145) was 330 nM, the GI50 (MDA-MB-435) was 1500 nM and the inhibition [1] was 50%.

`NCCCCNCc1c2c(nc3ccccc13)-c1cc3ccccc3c(=O)n1C2` gave an inhibition [1] of 75%.

Molecule `NCCCCCCCCCNCc1c2c(nc3ccccc13)-c1cc3ccccc3c(=O)n1C2` has an inhibition [1] of 25%.

In the case of `O=c1c2ccccc2cc2n1Cc1cc3ccccc3nc1-2` [ROSETTACIN], the GI50 (SN12C) is reported as > 100000 nM and the GI50 (DU-145) is reported as > 100000 nM.

Work on `CC[C@@]1(O)C(=O)OCc2c1cc1n(c2=O)Cc2cc3ccccc3nc2-1` [CAMPTOTHECIN] yielded a GI50 (HOP-62) of 10 nM, a GI50 (HCT-116) of 30 nM and a GI50 (SF-539) of 10 nM. For the same molecule, the GI50 (UACC-62) was 10 nM, the GI50 (SN12C) was 20 nM and the GI50 (DU-145) was 10 nM. The GI50 (MDA-MB-435) was 40 nM.

Work on `NCCCCCNCc1c2c(nc3ccccc13)-c1cc3ccccc3c(=O)n1C2` yielded a GI50 (HOP-62) of 2600 nM, a GI50 (HCT-116) of 3200 nM and a GI50 (SF-539) of 7200 nM. The GI50 (UACC-62) was 1900 nM, the GI50 (OVCAR-3) was 8100 nM and the GI50 (SN12C) was 3200 nM. It also gave a GI50 (DU-145) of 1100 nM, a GI50 (MDA-MB-435) of 12600 nM and an inhibition [1] of 25%.

`NCCNCc1c2c(nc3ccccc13)-c1cc3ccccc3c(=O)n1C2` showed a GI50 (HOP-62) of 1400 nM, a GI50 (HCT-116) of 1500 nM and a GI50 (SF-539) of 8300 nM. The GI50 (UACC-62) was 12600 nM, the GI50 (OVCAR-3) was 1700 nM and the GI50 (SN12C) was 1500 nM. The GI50 (DU-145) was 1400 nM, the GI50 (MDA-MB-435) was 11000 nM and the inhibition [1] was 75%.

With `NCCCCCCCCCCCNCc1c2c(nc3ccccc13)-c1cc3ccccc3c(=O)n1C2` the inhibition [1] was “inactive”.

In the case of `NCCCCCCCCNCc1c2c(nc3ccccc13)-c1cc3ccccc3c(=O)n1C2`, the GI50 (HOP-62) is reported as 2800 nM, the GI50 (HCT-116) is reported as 1800 nM and the GI50 (SF-539) is reported as 1900 nM. For the same molecule, the GI50 (UACC-62) was 1800 nM, the GI50 (OVCAR-3) was 2500 nM and the GI50 (SN12C) was 1800 nM. The GI50 (DU-145) was 1100 nM, the GI50 (MDA-MB-435) was 3100 nM and the inhibition [1] was 25%.

`NCCCCCCCCCCCCNCc1c2c(nc3ccccc13)-c1cc3ccccc3c(=O)n1C2` gave a GI50 (HOP-62) of 6500 nM, a GI50 (HCT-116) of 2000 nM and a GI50 (SF-539) of 1800 nM. It also gave a GI50 (UACC-62) of 1900 nM, a GI50 (OVCAR-3) of 1900 nM and a GI50 (SN12C) of 2500 nM. For the same molecule, the GI50 (DU-145) was 2000 nM, the GI50 (MDA-MB-435) was 1700 nM and the inhibition [1] was “inactive”.

From ChEMBL document CHEMBL1152636, “Synthesis and biological evaluation of 14-(aminoalkyl-aminomethyl)aromathecins as topoisomerase I inhibitors: investigating the hypothesis of shared structure-activity relationships” (2009)
